Published values collected from several papers.
Lines come from different studies, so protocols differ.
murD: UDP-N-acetylmuramoylalanine--D-glutamate ligase (murD, Escherichia coli K-12, UniProt P14900)
BAZ1B: Tyrosine-protein kinase BAZ1B (BAZ1B, Homo sapiens, UniProt Q9UIG0)
BRD4 BD1: Bromodomain-containing protein 4, BD1 (BRD4, Homo sapiens, UniProt O60885)
CDK11B: Cyclin-dependent kinase 11B (CDK11B, Homo sapiens, UniProt P21127)
KAT2B: Histone acetyltransferase KAT2B (KAT2B, Homo sapiens, UniProt Q92831)
HDAC8: Histone deacetylase 8 (HDAC8, Homo sapiens, UniProt Q9BY41)

With `CCCOc1ccc(OC)c(F)c1C(=O)c1ccc(C(=O)N[C@@H]2CNC[C@H]2NC(=O)c2ccc3[nH]ncc3c2)cc1` the remaining activity was -6% (cGMP-dependent protein kinase 1 (PRKG1, Homo sapiens, UniProt Q13976); enzyme activity; inhibitor; 10 µM).
`O=C(Nc1ccc(C=NNS(=O)(=O)c2ccc3ccccc3c2)cc1)c1ccccc1` gave a remaining activity of 56% (murD; enzyme activity; inhibitor; absorbance; 100 µM).
`Cc1cnc(Nc2ccc(OCCN3CCCC3)cc2)nc1Nc1cccc(S(=O)(=O)NC(C)(C)C)c1` has a ΔTm of -0.02 °C (BAZ1B; thermal stability; DSF; 10 µM).
With `O=C(Nc1ccc(C=NNS(=O)(=O)c2ccc3ccccc3c2)cc1)c1ccc([N+](=O)[O-])cc1` the remaining activity was 81% (murD; enzyme activity; inhibitor; absorbance; 50 µM).
`CN(C)CCN1CCN(c2nc(NCc3cccc(Cl)c3)c3cc(-c4ccc(=O)n(C)c4)ccc3n2)CC1` gave a ΔTm of 15 °C (BRD4 BD1; thermal stability; DSF; 250 µM).
`Nc1ncnc2occ(-c3ccc(NC(=O)Nc4cc(C(F)(F)F)ccc4F)cc3)c12` has a remaining signal of 0.4% (CDK11B; cell-free assay; 20 µM).
`Oc1ccc(-c2nc(-c3ccncc3)c(-c3ccc(F)cc3)[nH]2)cc1` gave a ΔTm of -0.19 °C (KAT2B; thermal stability; DSF; 10 µM).
With `O=C(Cc1ccc2c(c1)OCO2)Oc1ccccc1C=NNS(=O)(=O)c1ccc2ccccc2c1` the remaining activity was 49% (murD; enzyme activity; inhibitor; absorbance; 100 µM).
With `CC(C)[C@@H]1NC(=O)[C@@H]2CCCN2C(=O)[C@H](Cc2ccccc2)NC(=O)CSC[C@@H](C(=O)N[C@@H](Cc2ccc(O)cc2)C(N)=O)NC(=O)[C@H](Cc2c[nH]c3ccccc23)NC(=O)[C@H](CCCCN)NC(=O)[C@H](Cc2ccccc2)N(C)C(=O)[C@H](Cc2ccccc2)NC1=O` the ΔTm was -0.27 °C (BRD4 BD1; thermal stability; DSF; 200 µM).
The inhibition of `O=c1c(O)c(-c2ccc(O)cc2)oc2cc(O)cc(O)c12` is reported as 66.3% (HDAC8; enzyme activity; inhibitor; 10 µM).
For `Cc1cc2c(cc1N1C(=O)c3cccc4c(Cl)ccc(c34)C1=O)n(C)c(=O)n2C`, the ΔTm was -1 °C (BAZ1B; thermal stability; DSF; 10 µM).
`C[S+]([O-])c1ccc(-c2nc(-c3ccncc3)c(-c3ccc(F)cc3)[nH]2)cc1` (centres unmarked) gave a ΔTm of 1.67 °C (Bromodomain-containing protein 4, BD2 (BRD4, Homo sapiens, UniProt O60885); thermal stability; DSF; 10 µM).
The inhibition of `O=c1c(O)c(-c2ccc(O)c(O)c2)oc2cc(O)cc(O)c12` is reported as 68% (HDAC8; enzyme activity; inhibitor; 10 µM).
With `O=[N+]([O-])c1cccc(S(=O)(=O)Oc2ccccc2C=NNS(=O)(=O)c2ccc3ccccc3c2)c1` the remaining activity was 70% (murD; enzyme activity; inhibitor; absorbance; 50 µM).
With `NS(=O)(=O)c1ccc(Nc2nc(-c3ccc(F)cc3)c3ccccc3n2)cc1` the remaining binding was 80% (KAT2B; binding; competition with immobilised ligand; 1 µM).
The remaining activity of `N#Cc1ccc(COc2ccccc2C=NNS(=O)(=O)c2ccccc2[N+](=O)[O-])cc1` is reported as 86% (murD; enzyme activity; inhibitor; absorbance; 100 µM).
The remaining activity of `Cc1ccc(C(=O)Nc2ccc(CN3CCN(C)CC3)c(C(F)(F)F)c2)cc1C#Cc1cnc2cccnn12` is reported as 79% (CDK11B; enzyme activity; 23.5 nM).
